From ChEMBL document CHEMBL1154125, “Ebenfurans IV-VIII from Onobrychis ebenoides: evidence that C-prenylation is the key determinant of the cytotoxicity of 3-formyl-2-arylbenzofurans” (J Nat Prod, 2008)

Key:
MCF7 [1] = test: Cytotoxicity against human MCF7 cells at 0.1 nM by MTT assay relative to control in presence of 17-beta-estradiol; type: functional
Method in brief: (§1)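 MCF-7 cells were kept in phenol red-free MEM with 5% dextran-charcoal-stripped FBS supplemented with 0.1 nM 17β-estradiol. They were treated for 3 days with test compounds at 10 µM, 17β-estradiol at 0.1 nM, or ICI 182,780 at 1 µM, all in DMSO. MTT conversion was read at 550 nm. OD × 100/OD of estradiol-alone control, mean ± SEM, ≥3 independent assays.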

MCF7 [2] = test: Cytotoxicity against human MCF7 cells at 0.1 nM by MTT assay relative to control in absence of 17-beta-estradiol; type: functional
MCF7 [3] = test: Cytotoxicity against human MCF7 cells at 10 uM by MTT assay relative to control in absence of 17-beta-estradiol; type: functional
Method in brief: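 MCF-7 cells were grown in phenol red-free MEM with 5% dextran-charcoal-stripped FBS and vehicle (DMSO) only. They were exposed for 3 days to agents dissolved in DMSO: test compounds at 10 µM, 17β-estradiol at 0.1 nM, ICI 182,780 at 1 µM. MTT formazan was read at 550 nm. Efficacy = OD test × 100/OD vehicle control, given as mean ± SEM of at least three independent assays.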

[4] = target: T1, Estrogen receptor (Homo sapiens) (UniProt P03372); test: Binding affinity to recombinant ERalpha by fluorescence polarization assay relative to 17-beta-estradiol
T1 sequence (whole entry): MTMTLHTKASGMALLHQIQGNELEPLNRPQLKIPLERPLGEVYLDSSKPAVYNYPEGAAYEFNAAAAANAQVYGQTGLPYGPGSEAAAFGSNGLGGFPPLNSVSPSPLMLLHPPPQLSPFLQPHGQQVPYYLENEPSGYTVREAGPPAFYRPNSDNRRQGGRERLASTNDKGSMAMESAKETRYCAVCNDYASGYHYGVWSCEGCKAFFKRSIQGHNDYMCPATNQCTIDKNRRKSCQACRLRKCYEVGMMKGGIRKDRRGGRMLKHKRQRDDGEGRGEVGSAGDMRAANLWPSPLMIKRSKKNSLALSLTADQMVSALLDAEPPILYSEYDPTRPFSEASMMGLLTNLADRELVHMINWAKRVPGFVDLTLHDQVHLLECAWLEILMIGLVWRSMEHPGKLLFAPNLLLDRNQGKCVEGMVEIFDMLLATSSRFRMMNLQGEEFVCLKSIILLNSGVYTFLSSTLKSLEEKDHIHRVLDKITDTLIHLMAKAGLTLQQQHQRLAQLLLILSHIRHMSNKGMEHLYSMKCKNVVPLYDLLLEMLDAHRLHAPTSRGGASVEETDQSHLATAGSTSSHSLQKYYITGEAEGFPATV

MCF7 [5] = test: Cytotoxicity against human MCF7 cells at 10 uM by MTT assay relative to control in presence of 17-beta-estradiol; type: functional; method in brief: as §1
MCF7 [6] = test: Cytotoxicity against human MCF7 cells by MTT assay in presence of 17-beta-estradiol; type: functional, cell-based
Method in brief: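 In phenol red-free MEM with 5% dextran-charcoal-treated FBS containing 0.1 nM 17β-estradiol, MCF-7 cultures received increasing concentrations of agents (DMSO solutions) for 3 days. Readout was MTT formazan absorbance at 550 nm relative to cells given the hormone alone. EC50 = concentration reaching 50% of efficacy, derived only for statistically significant effects.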

MCF7 [7] = test: Cytotoxicity against human MCF7 cells by MTT assay in absence of 17-beta-estradiol; type: functional, cell-based
Method in brief: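 Cells were grown in steroid-depleted medium (phenol red-free MEM, 5% dextran-charcoal FBS) plus DMSO vehicle. Increasing concentrations of agents in DMSO were applied for 3 days. Viable cells were estimated from MTT formazan absorbance at 550 nm. EC50 = concentration giving 50% of efficacy, computed only for statistically significant effects.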

MCF7 [8] = test: Cytotoxicity against human MCF7 cells at 1 uM by MTT assay relative to control in the absence of 17-beta-estradiol; type: functional
Method in brief: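 MCF-7 cells in phenol red-free MEM with 5% dextran-charcoal-stripped FBS, vehicle (DMSO) only, no estradiol. ICI 182,780 at 1 µM applied for 3 days. Viable cells assessed by MTT formazan absorbance at 550 nm. Efficacy = OD treated ×100/OD vehicle control; mean ± SEM of at least three independent assays.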

MCF7 [9] = test: Cytotoxicity against human MCF7 cells at 1 uM by MTT assay relative to control in presence of 17-beta-estradiol; type: functional
Method in brief: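 MCF-7 cells in phenol red-free MEM with 5% dextran-charcoal-stripped FBS, supplemented with 0.1 nM 17β-estradiol. Treated with ICI 182,780 at 1 µM (DMSO) for 3 days. MTT conversion to formazan read at 550 nm. Efficacy = OD treated ×100/OD of estradiol-alone control; mean ± SEM of ≥3 independent assays.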

relative binding affinity (RBA) [4]	SMILES	Activity (MCF7 [1])	Activity (MCF7 [2])	Activity (MCF7 [3])	Activity (MCF7 [5])	EC50 (MCF7 [6])	EC50 (MCF7 [7])	Activity (MCF7 [8])	Activity (MCF7 [9])
–	C[C@]12CC[C@@H]3c4ccc(O)cc4CC[C@H]3[C@@H]1CC[C@@H]2O [ESTRADIOL]	104%	163%	–	–	–	–	–	–
0.94	C=C(C)C(O)Cc1c(OC)cc2oc(-c3ccc(O)cc3O)c(C=O)c2c1O (stereo not drawn) [EBENFURAN VII]	–	–	123%	79%	–	–	–	–
0.23	COc1cc2oc(-c3ccc(O)cc3O)c(C=O)c2c(O)c1CCC(C)(C)O [EBENFURAN V]	–	–	115%	98%	–	–	–	–
0.18	COc1cc(O)c2c(C=O)c(-c3ccc(O)cc3O)oc2c1 [EBENFURAN II]	–	–	111%	64%	5.5 µM	–	–	–
0.09	COc1cc2oc(-c3ccc(O)cc3O)c(C=O)c2c(O)c1CC=C(C)C [EBENFURAN III]	–	–	47%	31%	2.9 µM	2.6 µM	–	–
0.46	COc1cc(O)ccc1-c1oc2cc(OC)c(CC=C(C)C)c(O)c2c1C=O [EBENFURAN IV]	–	–	54%	31%	3.9 µM	6.7 µM	–	–
–	C[C@]12CC[C@@H]3c4ccc(O)cc4C[C@@H](CCCCCCCCC[S+]([O-])CCCC(F)(F)C(F)(F)F)[C@H]3[C@@H]1CC[C@@H]2O (stereo partly drawn) [FULVESTRANT]	–	–	–	–	–	–	103%	63%
0.06	COc1cc(O)ccc1-c1oc2cc(OC)c(CCC(C)(C)O)c(O)c2c1C=O [EBENFURAN VI]	–	–	154%	118%	–	4.8 µM	–	–
